Here are results for 30 molecules from ChEMBL document CHEMBL2169773, “Modified acidic nonsteroidal anti-inflammatory drugs as dual inhibitors of mPGES-1 and 5-LOX” (J Med Chem, 2012).

Structures are written as SMILES. Active and inactive are the calls of the source. The rule behind the calls is not given here.

In assay [1] the target is T1, Prostaglandin G/H synthase 1 (Ovis aries) (UniProt P05979).
T1 sequence (whole entry): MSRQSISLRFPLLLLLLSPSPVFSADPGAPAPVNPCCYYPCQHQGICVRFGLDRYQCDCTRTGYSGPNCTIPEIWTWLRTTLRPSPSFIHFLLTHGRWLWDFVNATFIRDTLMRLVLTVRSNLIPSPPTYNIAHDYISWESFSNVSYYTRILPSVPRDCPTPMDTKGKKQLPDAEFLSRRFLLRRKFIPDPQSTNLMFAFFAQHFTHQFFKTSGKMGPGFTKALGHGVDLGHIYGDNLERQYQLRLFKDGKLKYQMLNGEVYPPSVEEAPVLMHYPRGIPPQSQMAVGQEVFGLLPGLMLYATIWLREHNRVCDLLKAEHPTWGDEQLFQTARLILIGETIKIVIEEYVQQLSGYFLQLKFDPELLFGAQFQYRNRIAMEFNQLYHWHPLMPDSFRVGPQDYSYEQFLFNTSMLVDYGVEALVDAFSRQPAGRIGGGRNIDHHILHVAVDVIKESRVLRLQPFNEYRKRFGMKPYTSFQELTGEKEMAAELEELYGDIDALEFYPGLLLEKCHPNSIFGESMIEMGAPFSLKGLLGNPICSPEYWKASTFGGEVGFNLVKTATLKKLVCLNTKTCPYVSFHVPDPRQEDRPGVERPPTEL
Nature of the assay: Inhibition of ovine COX1 assessed as inhibition of 12-HHT formation preincubated at 10 uM for 5 mins before arachidonic acid addition by HPLC analysis.

The target of assay [2] is T2, Polyunsaturated fatty acid 5-lipoxygenase (Homo sapiens) (UniProt P09917).
T2 sequence (whole entry): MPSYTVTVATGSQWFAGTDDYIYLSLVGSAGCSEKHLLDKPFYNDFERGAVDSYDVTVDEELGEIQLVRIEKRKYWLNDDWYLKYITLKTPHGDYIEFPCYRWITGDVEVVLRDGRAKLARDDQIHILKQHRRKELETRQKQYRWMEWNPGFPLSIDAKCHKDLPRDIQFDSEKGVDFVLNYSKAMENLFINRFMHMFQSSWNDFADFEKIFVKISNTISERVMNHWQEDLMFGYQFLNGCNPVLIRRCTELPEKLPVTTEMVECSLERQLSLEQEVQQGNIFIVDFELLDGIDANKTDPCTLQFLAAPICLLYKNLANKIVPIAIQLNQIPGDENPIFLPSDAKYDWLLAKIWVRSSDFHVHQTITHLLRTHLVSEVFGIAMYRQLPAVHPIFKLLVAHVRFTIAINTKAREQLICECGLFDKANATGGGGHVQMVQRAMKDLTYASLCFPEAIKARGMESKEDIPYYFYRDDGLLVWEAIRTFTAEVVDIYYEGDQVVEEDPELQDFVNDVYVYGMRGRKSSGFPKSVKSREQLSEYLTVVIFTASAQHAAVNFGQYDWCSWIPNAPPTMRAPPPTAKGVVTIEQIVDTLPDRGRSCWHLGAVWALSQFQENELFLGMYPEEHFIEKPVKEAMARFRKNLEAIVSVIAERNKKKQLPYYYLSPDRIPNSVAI
Nature of the assay: Inhibition of 5-lipoxygenase in A23187-stimulated human neutrophils assessed as remaining activity measuring enzyme product formation at 10 uM by RP-HPLC analysis relative to vehicle-treated control. An outline of the steps: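 Human neutrophils (whole cells) stimulated with A23187 and 20 μM exogenous arachidonic acid; test compounds at 10 μM. Activity expressed as % remaining versus vehicle control; BWA4C as reference inhibitor; mean with SE, n = 3−5.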

Assay [3] has as its target T3, Prostaglandin E synthase (Homo sapiens) (UniProt O14684).
T3 sequence (whole entry): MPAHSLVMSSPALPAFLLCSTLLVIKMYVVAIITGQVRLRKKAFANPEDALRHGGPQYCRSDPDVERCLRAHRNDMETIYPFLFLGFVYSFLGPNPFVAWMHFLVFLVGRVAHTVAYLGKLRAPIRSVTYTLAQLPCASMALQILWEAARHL
As to the kind of experiment: Inhibition of mPGES-1 in human IL-1beta-stimulated A549 cell microsomes assessed as remaining activity measuring PGE2 formation from PGH2 at 10 uM after 15 mins by RP-HPLC analysis. Conditions: Microsome. Summed up: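 Cell-free assay with microsomes from human A549 cells; PGE2 generation from 20 μM PGH2 substrate; compounds tested at 10 μM. Result given as % PGE2 formation remaining versus vehicle control; MK-886 reference; mean with SE, n = 3−5.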

The target in assay [4] is T4, Prostaglandin E synthase (Homo sapiens, UniProt O14684).
T4 sequence (O14684 whole entry): T3 sequence (whole entry)
As to the kind of experiment: Inhibition of mPGES-1 in human IL-1beta-stimulated A549 cell microsomes assessed as inhibition of PGE2 formation from PGH2 after 15 mins by RP-HPLC analysis. Details: species or system Microsome.

Assay [5] concerns the target T5, Polyunsaturated fatty acid 5-lipoxygenase (Homo sapiens, UniProt P09917).
T5 sequence (P09917 whole entry): T2 sequence (whole entry)
Nature of the assay: Inhibition of 5-lipoxygenase in A23187-stimulated human neutrophils assessed as inhibition of enzyme product formation by RP-HPLC analysis. Summed up: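 Whole-cell assay in human neutrophils stimulated with A23187 plus 20 μM exogenous arachidonic acid as substrate; BWA4C as reference inhibitor. IC50 calculated for selected compounds; mean with SE, n = 3−5.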

The target of assay [6] is T1, Prostaglandin G/H synthase 1 (Ovis aries). As to the kind of experiment: Inhibition of ovine COX1 assessed as inhibition of 12-HHT formation measuring remaining activity preincubated at 10 uM for 5 mins before arachidonic acid addition by HPLC analysis. An outline of the steps:
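Isolated ovine COX-1 in a cell-free assay, 5 μM arachidonic acid as substrate; compounds at fixed 10 μM. 12-HHT formation expressed as % activity versus vehicle control; mean with SE, n = 3.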

Broadly, the IC50 is the concentration that gives 50% inhibition.

Take `Cc1ccc(S(=O)(=O)NC(=O)C(C)c2ccc(CC(C)C)cc2)cc1` (stereo not drawn): in assay [1], the inhibition result is “inactive”. Besides, the values for the Activity in assay [2] and in assay [3] were 67.7% and 78.6%, respectively.
Regarding `O=C(O)Cc1cn(-c2ccccc2)nc1-c1ccc(C#Cc2cccc(Cl)c2)cc1`, the IC50 in assay [4] (read-out: IC50) came to 180 nM; in assay [5] (read-out: IC50), 3900 nM. Also, the inhibition entry in assay [1] is “inactive”.
For `COc1ccc2cc(C(C)C(=O)NS(C)(=O)=O)ccc2c1` (stereo not drawn), in assay [1], the inhibition entry was “inactive”. In assay [5], the IC50 entry is reported as “Not Active”. In addition, the Activity in assay [3] amounted to 92.5%.
In the case of `COc1ccc2c(c1)c(C(=O)NCc1ccc(S(C)(=O)=O)cc1)c(C)n2C(=O)c1ccc(Cl)cc1`, in assay [1], the inhibition result is “inactive”. For the same molecule, the Activity in assay [3] came to 68.7%.
Take `Cc1ccc(S(=O)(=O)NC(=O)Cc2cn(-c3ccccc3)nc2-c2ccc(Cl)cc2)cc1`: the IC50 in assay [4] (read-out: IC50) came out at 3400 nM; in assay [5] (read-out: IC50), 2500 nM. For the same molecule, the inhibition result in assay [1] was “inactive”.
For `COc1ccc2c(c1)c(CC(=O)NS(C)(=O)=O)c(C)n2C(=O)c1ccc(Cl)cc1`, in assay [1], the inhibition entry was “inactive”. The Activity in assay [2] came to 64.9%; in assay [3], 73.6%.
Consider `O=C(O)Cc1cn(-c2ccccc2)nc1-c1ccc(C#Cc2ccc(Cl)cc2)cc1`, for which the values for the 50% inhibitory concentration (IC50) in assay [4] (read-out: IC50) and in assay [5] (read-out: IC50) were 160 nM and 3700 nM, respectively. Also, the inhibition entry in assay [1] is “inactive”. In assay [6], the Activity worked out at 77.8%.
On to `CC(C)Cc1ccc(C(C)C(=O)NS(C)(=O)=O)cc1` (stereo not drawn), for which the inhibition entry in assay [1] was “inactive”. Besides, the Activity in assay [2] is 91.2%; in assay [3], 67.9%.
Take `COc1ccc2cc([C@H](C)C(=O)O)ccc2c1` [NAPROXEN]: the IC50 result in assay [4] (a549) and in assay [5] was “Not Active” in each case.
`Cc1c(CC(=O)O)c2cc(C#Cc3ccccc3)ccc2n1Cc1ccc(Cl)cc1`: the figures for the IC50 in assay [4] (read-out: IC50) and in assay [5] (read-out: IC50) were 2500 nM and 900 nM, respectively. In assay [1], the inhibition result was “inactive”.
For `O=C(Cc1cn(-c2ccccc2)nc1-c1ccc(Cl)cc1)NS(=O)(=O)c1ccc(Cl)cc1`, in that order: 2300 nM, 2900 nM and “inactive”.
For `COc1ccc2cc(C(C)C(=O)NS(=O)(=O)c3ccc(C)cc3)ccc2c1` (stereo not drawn), in assay [1], the inhibition entry is “inactive”. Also, the IC50 result in assay [5] was “Not Active”. In addition, the Activity in assay [3] was 72.8%.
Take `O=C(Cc1cn(-c2ccccc2)nc1-c1ccc(C#Cc2cccc(Cl)c2)cc1)NS(=O)(=O)c1ccc(Cl)cc1`: the values for the half-inhibitory concentration (IC50) in assay [4] (read-out: IC50) and in assay [5] (read-out: IC50) were 800 nM and 2300 nM, respectively. Moreover, the inhibition entry in assay [1] was “inactive”.
In the case of `CC(C)Cc1ccc(C(C)C(=O)O)cc1` (stereo not drawn) [IBUPROFEN], the concentration for half-maximal inhibition (IC50) result in assay [5] is reported as “Not Active”. The Activity in assay [3] was 81.2%.
As to `CCOC(=O)Cc1c(C)n(Cc2ccc(Cl)cc2)c2ccc(C#Cc3ccccc3)cc12`, the inhibition result in assay [1] was “inactive”. Also, the Activity in assay [3] stood at 86.1%.
For the molecule `Cc1ccc(S(=O)(=O)NC(=O)Cc2c(C)n(Cc3ccc(Cl)cc3)c3ccc(C#Cc4ccccc4)cc23)cc1`, the concentration for half-maximal inhibition (IC50) in assay [4] (read-out: IC50) came out at 2800 nM; in assay [5] (read-out: IC50), 1500 nM. Besides, the inhibition result in assay [1] was “inactive”. Besides, in assay [6], the Activity turned out to be 83.1%.
With `Cc1c(CC(=O)NS(=O)(=O)c2ccc(Cl)cc2)c2cc(C#Cc3ccccc3)ccc2n1Cc1ccc(Cl)cc1`, the half-maximal inhibitory concentration (IC50) in assay [4] (read-out: IC50) was 1800 nM; in assay [5] (read-out: IC50), 2000 nM. The inhibition entry in assay [1] is “inactive”.
For `O=C(Cc1cn(-c2ccccc2)nc1-c1ccc(C#Cc2ccc(Cl)cc2)cc1)NS(=O)(=O)c1ccc(Cl)cc1`, the IC50 came out at 350 nM in assay [4] (read-out: IC50) and 4700 nM in assay [5] (read-out: IC50). Also, the inhibition entry in assay [1] was “inactive”. Moreover, the Activity in assay [6] came out at 70.1%.
Take `O=C(O)Cc1cn(-c2ccccc2)nc1-c1ccc(C#Cc2ccccc2)cc1`: the IC50 in assay [4] (read-out: IC50) stood at 400 nM; in assay [5] (read-out: IC50) it was 5000 nM. Besides, the inhibition entry in assay [1] is “inactive”.
On to `CC(C(=O)O)c1cccc(C(=O)c2ccccc2)c1` (stereo not drawn) [KETOPROFEN], for which the IC50 entry in assay [5] is listed as “Not Active”.
For `Cc1ccc(S(=O)(=O)NC(=O)Cc2cn(-c3ccccc3)nc2-c2ccc(-c3ccccc3)cc2)cc1`, the IC50 in assay [4] (read-out: IC50) came to 1700 nM; in assay [5] (read-out: IC50) it was 3500 nM. Moreover, in assay [1], the inhibition entry was “inactive”. Besides, in assay [6], the Activity is 99.1%.
For `Cc1ccc(S(=O)(=O)NC(=O)Cc2c(C)n(Cc3ccc(Cl)cc3)c3ccc(Br)cc23)cc1`, the figures for the IC50 in assay [4] (read-out: IC50) and in assay [5] (read-out: IC50) were 1750 nM and 1700 nM, respectively. For the same molecule, the inhibition entry in assay [1] was “inactive”.
On the same counts, the results for `O=C(Cc1cn(-c2ccccc2)nc1-c1ccc(Cl)cc1)NS(=O)(=O)c1ccccc1` are 5900 nM, 6800 nM and “inactive”.
On to `CS(=O)(=O)NC(=O)Cc1cn(-c2ccccc2)nc1-c1ccc(Cl)cc1`, for which the inhibition result in assay [1] is “inactive”. Moreover, the results for the Activity in assay [2] and in assay [3] were 72.1% and 98%, respectively.
As for `O=C(O)Cc1cn(-c2ccccc2)nc1-c1ccc(Cl)cc1` [LONAZOLAC CALCIUM], the concentration for half-maximal inhibition (IC50) in assay [4] (read-out: IC50) was 45000 nM. The Activity in assay [2] stood at 59.7%.
As for `CC(C(=O)NS(C)(=O)=O)c1cccc(C(=O)c2ccccc2)c1` (stereo not drawn), the inhibition entry in assay [1] was “inactive”. Moreover, the Activity is 90.7% in assay [2] and 78.6% in assay [3].
Regarding `COc1ccc2c(c1)c(CC(=O)O)c(C)n2C(=O)c1ccc(Cl)cc1` [INDOMETHACIN], the concentration for half-maximal inhibition (IC50) is 40600 nM in assay [4] (read-out: IC50) and “Not Active” in assay [5]. Besides, in assay [6], the Activity is 23.3%.
Consider `O=C(Cc1cn(-c2ccccc2)nc1-c1ccc(C#Cc2ccccc2)cc1)NS(=O)(=O)c1ccc(Cl)cc1`, for which the IC50 in assay [4] (read-out: IC50) turned out to be 200 nM; in assay [5] (read-out: IC50) it was 1600 nM. In addition, in assay [1], the inhibition entry is “inactive”.
For `Cc1ccc(S(=O)(=O)NC(=O)C(C)c2cccc(C(=O)c3ccccc3)c2)cc1` (stereo not drawn), the inhibition entry in assay [1] was “inactive”. The Activity in assay [2] is 78.9%; in assay [3], 76.3%.
On to `COc1ccc2c(c1)c(CC(=O)NS(=O)(=O)c1ccc(C)cc1)c(C)n2C(=O)c1ccc(Cl)cc1`, for which the half-inhibitory concentration (IC50) in assay [4] (read-out: IC50) turned out to be 6400 nM; in assay [5] (read-out: IC50), 2900 nM. In assay [1], the inhibition entry is “inactive”. Further, the Activity in assay [6] came out at 89.4%.
